Assay results as given in PubChem BioAssay AID602222 (Southern Research Specialized Biocontainment Screening …, 2012).
Active and inactive are the calls of the source.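 The calls were made as follows: active = inhibition of 30% or more at any tested concentration; inactive = the rest.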

Each compound was assayed against M18 aspartyl aminopeptidase (Plasmodium falciparum 3D7) (assay: inhibition of malaria M18 aspartyl aminopeptidase – biochemical, QFRET, H-Glu-NHMec substrate, set 1, dose response (AID 602222)). Conditions: recombinant PfM18AAP, H-Glu-NHMec fluorogenic substrate cleavage.
Outline: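 Control set: Full reaction and no-enzyme wells | Material: PFM18AAP, purified recombinant M18 aspartyl aminopeptidase of Plasmodium falciparum | Input: Enzyme 5 µg/mL final | Reagent: H-Glu-NHMec substrate, 0.1 mM final | Compound: 10 concentrations, 1:2 steps, top 100 µM | Technique: Fluorescence of liberated NHMec leaving group | Replicates: Triplicate | Schedule: 90 min reaction at room temperature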

| IC50 [µM] | SMILES |
| --- | --- |
| 6.43 | Oc1ccc(-c2csc(Nc3ncccn3)n2)cc1O |
| 16.6 | CCc1ccc(NC(=O)Cc2nc(-c3ccc(O)c(O)c3)cs2)cc1 |
| 13.1 | Oc1ccc(-c2csc(NC3CCCC3)n2)cc1O |
| 4.3 | Oc1ccc(CCNc2c3ccccc3nc3ccccc23)cc1O |
| 13.3 | CN1CCN(CCCc2ccc(O)c(O)c2)CC1 |
| 27.1 | CN1CCN(CCc2ccc(O)c(O)c2)CC1 |
| 7.33 | Oc1ccc(CCNc2ccnc3ccccc23)cc1O |
| 9.37 | CN1CCN(c2nc(-c3ccc(O)c(O)c3)cs2)CC1 |

Same assay, conditions: recombinant PfM18AAP, H-Glu-NHMec fluorogenic substrate cleavage; at 100 µM (top of the series)

| inhibition | SMILES |
| --- | --- |
| inactive | COc1ccc(CCCN2CCN(C)CC2)cc1OC |
| inactive | COc1ccc(CCNC(c2ccccc2)c2ccccc2)cc1OC |
